Experimental data: ChEMBL document CHEMBL3217512, “Indole/triazole conjugates are selective inhibitors and inducers of bacterial biofilms” (Medchemcomm, 2013)

Experiments:
Acinetobacter baumannii [1] = assay: Antimicrobial activity against Acinetobacter baumannii 19606 assessed as effect on planktonic growth at 50 uM after 2 to 24 hrs; parameters: species or system ATCC 19606
Summary of the method: (§1)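 Growth curve analysis of planktonic bacteria with each biofilm inducer at 50 μM, used to assess toxicity.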

Escherichia coli [2] = assay: Antimicrobial activity against Escherichia coli K-12 ER2718 assessed as effect on planktonic growth at PC25 after 2 to 24 hrs; type: organism-based
Staphylococcus aureus [3] = assay: Antimicrobial activity against methicillin-resistant Staphylococcus aureus BAA 44 assessed as effect on planktonic growth at PC75 after 2 to 24 hrs; type: organism-based; conditions: in vivo
Staphylococcus aureus [4] = assay: Antimicrobial activity against methicillin-resistant Staphylococcus aureus BAA 44 assessed as effect on planktonic growth at IC50 after 2 to 24 hrs by colony count method; type: organism-based; conditions: in vivo
Staphylococcus aureus [5] = assay: Antimicrobial activity against Staphylococcus aureus 29213 assessed as effect on planktonic growth at PC75 after 2 to 24 hrs by colony count method; type: organism-based; conditions: in vivo
Staphylococcus aureus [6] = assay: Antimicrobial activity against Staphylococcus aureus 29213 assessed as effect on planktonic growth at PC50 after 2 to 24 hrs; type: organism-based; conditions: in vivo
Staphylococcus aureus [7] = assay: Antimicrobial activity against methicillin-resistant Staphylococcus aureus BAA 44 assessed as effect on planktonic growth at 50 uM after 2 to 24 hrs; type: organism-based
Summary of the method: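 Growth-curve analysis of planktonic MRSA in the presence of each biofilm inducer at 50 μM, to check for toxicity.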

Escherichia coli [8] = assay: Antimicrobial activity against Escherichia coli K-12 ER2718 assessed as effect on planktonic growth at IC50 after 2 to 24 hrs by colony count method; type: organism-based
Escherichia coli [9] = assay: Antimicrobial activity against Escherichia coli K-12 ER2718 assessed as effect on planktonic growth at PC50 after 2 to 24 hrs by colony count method; type: organism-based; conditions: in vivo
Acinetobacter baumannii [10] = assay: Antimicrobial activity against Acinetobacter baumannii 19606 assessed as effect on planktonic growth at PC75 after 2 to 24 hrs; parameters: species or system ATCC 19606
Staphylococcus aureus [11] = assay: Induction of biofilm formation in Staphylococcus aureus 29213 at 50 uM after 24 hrs by crystal violet staining-based assay relative to control; type: functional
Summary of the method: (§2)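 Static biofilm assay with compounds at 50 μM and crystal violet read-out, relative to an untreated control. Compounds increasing biofilm by less than 50% were called inducers, and by more than 50% strong inducers.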

Escherichia coli [12] = assay: Antimicrobial activity against Escherichia coli K-12 ER2718 assessed as effect on planktonic growth at 50 uM after 2 to 24 hrs; type: organism-based; summary of the method: as §1
Acinetobacter baumannii [13] = assay: Antimicrobial activity against Acinetobacter baumannii 19606 assessed as effect on planktonic growth at PC50 after 2 to 24 hrs by colony count method; parameters: species or system ATCC 19606
Escherichia coli [14] = assay: Antimicrobial activity against Escherichia coli K-12 ER2718 assessed as effect on planktonic growth at PC75 after 2 to 24 hrs by colony count method; type: organism-based; conditions: in vivo
Staphylococcus aureus [15] = assay: Antimicrobial activity against Staphylococcus aureus 29213 assessed as effect on planktonic growth at PC25 after 2 to 24 hrs; type: organism-based; conditions: in vivo
Escherichia coli [16] = assay: Antimicrobial activity against Escherichia coli K-12 ER2718 assessed as effect on planktonic growth at PC25 after 2 to 24 hrs by colony count method; type: organism-based
Escherichia coli [17] = assay: Antimicrobial activity against Escherichia coli K-12 ER2718 assessed as effect on planktonic growth at PC50 after 2 to 24 hrs; type: organism-based
Acinetobacter baumannii [18] = assay: Antimicrobial activity against Acinetobacter baumannii 19606 assessed as effect on planktonic growth at PC75 after 2 to 24 hrs by colony count method; parameters: species or system ATCC 19606
Acinetobacter baumannii [19] = assay: Antimicrobial activity against Acinetobacter baumannii 19606 assessed as effect on planktonic growth at IC50 after 2 to 24 hrs; parameters: species or system ATCC 19606
Acinetobacter baumannii [20] = assay: Antimicrobial activity against Acinetobacter baumannii 19606 assessed as effect on planktonic growth at PC50 after 2 to 24 hrs; parameters: species or system ATCC 19606
Acinetobacter baumannii [21] = assay: Antimicrobial activity against Acinetobacter baumannii 19606 assessed as effect on planktonic growth at PC25 after 2 to 24 hrs by colony count method; parameters: species or system ATCC 19606
Staphylococcus aureus [22] = assay: Antimicrobial activity against methicillin-resistant Staphylococcus aureus BAA 44 assessed as effect on planktonic growth at PC50 after 2 to 24 hrs; type: organism-based; conditions: in vivo
Staphylococcus aureus [23] = assay: Antimicrobial activity against methicillin-resistant Staphylococcus aureus BAA 44 assessed as effect on planktonic growth at PC25 after 2 to 24 hrs; type: organism-based; conditions: in vivo
Staphylococcus aureus [24] = assay: Antimicrobial activity against methicillin-resistant Staphylococcus aureus BAA 44 assessed as effect on planktonic growth at PC50 after 2 to 24 hrs by colony count method; type: organism-based; conditions: in vivo
Staphylococcus aureus [25] = assay: Antimicrobial activity against Staphylococcus aureus 29213 assessed as effect on planktonic growth at PC50 after 2 to 24 hrs by colony count method; type: organism-based; conditions: in vivo
Staphylococcus aureus [26] = assay: Antimicrobial activity against Staphylococcus aureus 29213 assessed as effect on planktonic growth at 50 uM after 2 to 24 hrs; type: organism-based; summary of the method: as §1
Staphylococcus aureus [27] = assay: Antimicrobial activity against methicillin-resistant Staphylococcus aureus BAA 44 assessed as effect on planktonic growth at PC75 after 2 to 24 hrs by colony count method; type: organism-based; conditions: in vivo
Escherichia coli [28] = assay: Antimicrobial activity against Escherichia coli K-12 ER2718 assessed as effect on planktonic growth at PC75 after 2 to 24 hrs; type: organism-based; conditions: in vivo
Staphylococcus aureus [29] = assay: Antimicrobial activity against methicillin-resistant Staphylococcus aureus BAA 44 assessed as effect on planktonic growth at IC50 after 2 to 24 hrs; type: organism-based; conditions: in vivo
Acinetobacter baumannii [30] = assay: Antimicrobial activity against Acinetobacter baumannii 19606 assessed as effect on planktonic growth at PC25 after 2 to 24 hrs; parameters: species or system ATCC 19606
Staphylococcus aureus [31] = assay: Antimicrobial activity against methicillin-resistant Staphylococcus aureus BAA 44 assessed as effect on planktonic growth at PC25 after 2 to 24 hrs by colony count method; type: organism-based; conditions: in vivo
Acinetobacter baumannii [32] = assay: Induction of biofilm formation in Acinetobacter baumannii 19606 at 50 uM after 24 hrs by crystal violet staining-based assay relative to control; type: functional, ATCC 19606 = CIP 70.34 = JCM 6841; summary of the method: as §2
Escherichia coli [33] = assay: Antimicrobial activity against Escherichia coli K-12 ER2718 assessed as effect on planktonic growth at IC50 after 2 to 24 hrs; type: organism-based
Acinetobacter baumannii [34] = assay: Antimicrobial activity against Acinetobacter baumannii 19606 assessed as effect on planktonic growth at IC50 after 2 to 24 hrs by colony count method; parameters: species or system ATCC 19606
Staphylococcus aureus [35] = assay: Antimicrobial activity against Staphylococcus aureus 29213 assessed as effect on planktonic growth at PC25 after 2 to 24 hrs by colony count method; type: organism-based; conditions: in vivo
Staphylococcus aureus [36] = assay: Antimicrobial activity against Staphylococcus aureus 29213 assessed as effect on planktonic growth at PC75 after 2 to 24 hrs; type: organism-based; conditions: in vivo
Escherichia coli [37] = assay: Induction of biofilm formation in Escherichia coli K-12 ER2718 at 50 uM after 24 hrs by crystal violet staining-based assay relative to control; type: functional; summary of the method: as §2
Staphylococcus aureus [38] = assay: Induction of biofilm formation in methicillin-resistant Staphylococcus aureus BAA 44 at 50 uM after 24 hrs by crystal violet staining-based assay relative to control; type: functional
Summary of the method: (§3)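 Static biofilm development in MRSA, read out by crystal violet staining against an untreated control. Initial screen at 150 μM. Inhibitors then went to dose-response, with IC50 taken as the concentration giving 50% inhibition of biofilm growth. Induction was judged at 50 μM: under 50% induction counted as "inducer", over 50% as "strong inducer".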

Staphylococcus aureus [39] = assay: Antimicrobial activity against Staphylococcus aureus 29213 assessed as effect on planktonic growth at IC50 after 2 to 24 hrs by colony count method; type: organism-based; conditions: in vivo
Staphylococcus aureus [40] = assay: Antimicrobial activity against Staphylococcus aureus 29213 assessed as effect on planktonic growth at IC50 after 2 to 24 hrs; type: organism-based; conditions: in vivo
Acinetobacter baumannii [41] = assay: Inhibition of biofilm formation in Acinetobacter baumannii 19606 at 150 uM after 24 hrs by crystal violet staining-based assay relative to control; type: functional; conditions: ATCC 19606 = CIP 70.34 = JCM 6841, 24 h
Staphylococcus aureus [42] = assay: Inhibition of biofilm formation in Staphylococcus aureus 29213 at 150 uM after 24 hrs by crystal violet staining-based assay relative to control; type: functional; conditions: Staphylococcus aureus, 29213, 24 h
Escherichia coli [43] = assay: Inhibition of biofilm formation in Escherichia coli K-12 ER2718 at 150 uM after 24 hrs by crystal violet staining-based assay relative to control; type: functional; conditions: K-12 ER2718, 24 h
Staphylococcus aureus [44] = assay: Inhibition of biofilm formation in methicillin-resistant Staphylococcus aureus BAA 44 after 24 hrs by crystal violet staining-based assay; type: functional, organism-based; conditions: BAA 44, 24 h; summary of the method: as §3
Acinetobacter baumannii [45] = assay: Inhibition of biofilm formation in Acinetobacter baumannii 19606 after 24 hrs by crystal violet staining-based assay; type: functional; conditions: ATCC 19606 = CIP 70.34 = JCM 6841, 24 h
Summary of the method: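 Compounds active in the 150 μM screen were taken into dose-response studies under static conditions with a crystal violet read-out. IC50 is the concentration that inhibits 50% of biofilm growth relative to an untreated control.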

Structure (SMILES) | Activity (Staphylococcus aureus [3]) | Activity (Staphylococcus aureus [4]) | Activity (Staphylococcus aureus [5]) | Activity (Staphylococcus aureus [6]) | Activity (Staphylococcus aureus [7]) | Activity (Escherichia coli [8]) | Activity (Staphylococcus aureus [11]) [%] | Activity (Staphylococcus aureus [15]) | Activity (Acinetobacter baumannii [19]) | Activity (Staphylococcus aureus [22]) | Activity (Staphylococcus aureus [23]) | Activity (Staphylococcus aureus [24]) | Activity (Staphylococcus aureus [25]) | Activity (Staphylococcus aureus [26]) | Activity (Staphylococcus aureus [27]) | Activity (Staphylococcus aureus [29]) | Activity (Escherichia coli [33]) | Activity (Acinetobacter baumannii [34]) | Activity (Staphylococcus aureus [39]) | Activity (Staphylococcus aureus [40]) | also measured
CCCCCCCc1ccc(C(=O)NCCn2cc(Cc3c(Br)[nH]c4ccccc34)nn2)cc1 | Non-toxic | Non-toxic | Non-toxic | Non-toxic | Non-toxic | Non-toxic | <50 | Non-toxic | Non-toxic | Non-toxic | Non-toxic | Non-toxic | Non-toxic | Non-toxic | Non-toxic | Non-toxic | Non-toxic | Non-toxic | Non-toxic | Non-toxic | Activity (Acinetobacter baumannii [1]): Non-toxic; Activity (Escherichia coli [2]): Non-toxic; Activity (Escherichia coli [9]): Non-toxic; Activity (Acinetobacter baumannii [10]): Non-toxic; Activity (Escherichia coli [12]): Non-toxic; Activity (Acinetobacter baumannii [13]): Non-toxic; Activity (Escherichia coli [14]): Non-toxic; Activity (Escherichia coli [16]): Non-toxic; Activity (Escherichia coli [17]): Non-toxic; Activity (Acinetobacter baumannii [18]): Non-toxic; Activity (Acinetobacter baumannii [20]): Non-toxic; Activity (Acinetobacter baumannii [21]): Non-toxic; Activity (Escherichia coli [28]): Non-toxic; Activity (Acinetobacter baumannii [30]): Non-toxic; Activity (Staphylococcus aureus [31]): Non-toxic; Activity (Acinetobacter baumannii [32]): <50%; Activity (Staphylococcus aureus [35]): Non-toxic; Activity (Staphylococcus aureus [36]): Non-toxic; Activity (Escherichia coli [37]): <50%; Activity (Staphylococcus aureus [38]): >50%
CCCCCCNC(=O)Cn1cc(Cc2c(Br)[nH]c3ccccc23)nn1 | Non-toxic | Non-toxic | – | – | Non-toxic | Non-toxic | – | – | Non-toxic | Non-toxic | Non-toxic | Non-toxic | – | – | Non-toxic | Non-toxic | Non-toxic | Non-toxic | Non-toxic | Non-toxic | inhibition at 150 µM (Acinetobacter baumannii [41]): 17%; inhibition at 150 µM (Staphylococcus aureus [42]): < 5%; inhibition at 150 µM (Escherichia coli [43]): < 5%; Activity (Staphylococcus aureus [31]): Non-toxic; Activity (Staphylococcus aureus [38]): <50%
O=C(Cn1cc(Cc2c(Br)[nH]c3ccccc23)nn1)Nc1ccccc1 | – | Non-toxic | Non-toxic | Non-toxic | – | Non-toxic | >50 | Non-toxic | Non-toxic | – | – | – | Non-toxic | Non-toxic | – | Non-toxic | Non-toxic | Non-toxic | Non-toxic | Non-toxic | IC50 (Staphylococcus aureus [44]): 151 µM; inhibition at 150 µM (Escherichia coli [43]): 12%; IC50 (Acinetobacter baumannii [45]): 326 µM; Activity (Staphylococcus aureus [35]): Non-toxic; Activity (Staphylococcus aureus [36]): Non-toxic
